IC50 data for 18 molecules are collected here from ChEMBL document CHEMBL1938295, “Synthesis of substituted benzimidazolyl curcumin mimics and their anticancer activity” (Bioorg Med Chem Lett, 2012).

Common to all, as to assay type: functional, cell-based
The test system of one experiment is SH-SY5Y. Nature of the experiment: Cytotoxicity against human SH-SY5Y cells after 24 to 48 hrs by MTT assay. Put shortly:
(§1)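 Treatment began 24 h after seeding. Compounds were dissolved in DMSO and diluted in DMEM to final 1, 5, 10, 20 and 40 μM, then incubated 24 or 48 h. MTT (0.5 mg/ml) was added for 3 h at 37 °C, formazan dissolved in DMSO, and absorbance read at 595 nm. Each assay was run in triplicate. IC50 came from nonlinear regression of a sigmoid dose-response curve, accepted when R^2 >0.95.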

For a further experiment, the system named is MCF7. Nature of the experiment: Cytotoxicity against human MCF7 cells after 24 to 48 hrs by MTT assay.
For a further experiment, the system named is NCI-H460. Nature of the experiment: Cytotoxicity against human H460 cells after 24 to 48 hrs by MTT assay. Put shortly: as §1
The subject of a further experiment is HepG2. Nature of the experiment: Cytotoxicity against human HepG2 cells after 24 to 48 hrs by MTT assay. Put shortly:
as §1

By IC50 is commonly meant the concentration needed to halve the response being measured. For `COc1ccc(/C=C/C(=O)/C=C/c2nc3cc(Cl)ccc3n2C)cc1O`, the IC50 amounted to 4.8 µM with SH-SY5Y, 3.5 µM in the experiment with MCF7, 7.3 µM in the experiment with NCI-H460 and 4.1 µM in the experiment on HepG2.
The matching figures for `COc1ccc(/C=C/C(=O)/C=C/c2nc3cc(O)ccc3n2C)cc1O`: 4.6 µM, 1.9 µM, 7.2 µM and 3.7 µM.
On the same counts, the results for `COc1ccc(/C=C/C(=O)/C=C/c2nc3cc(C)ccc3n2C)cc1O` are 4.8 µM, 3.6 µM, 7.7 µM and 3.3 µM.
The matching figures for `COc1cc(/C=C/C(=O)/C=C/c2nc3cc(Cl)ccc3n2C)ccc1O`: 4.7 µM, 4.4 µM, 8.9 µM and 4 µM.
In the case of `COc1ccc2c(c1)nc(/C=C/C(=O)/C=C/c1ccc(O)c(OC)c1)n2C`, the IC50 worked out at 4.8 µM in the experiment with SH-SY5Y, 3.9 µM in the experiment with MCF7, 12.7 µM in the experiment with NCI-H460 and 3.8 µM in the experiment with HepG2.
The matching figures for `COc1cc(/C=C/C(=O)/C=C/c2nc3cc([N+](=O)[O-])ccc3n2C)ccc1O`: 4.6 µM, 3.7 µM, 6.7 µM and 3.7 µM.
The matching figures for `COc1ccc(/C=C/C(=O)/C=C/c2nc3c(C)c(C)ccc3n2C)cc1O`: 4.8 µM, 3.5 µM, 7.3 µM and 3.9 µM.
The matching figures for `COc1ccc(/C=C/C(=O)/C=C/c2nc3ccccc3n2C)cc1O`: 4.8 µM, 3.6 µM, 6.9 µM and 2.9 µM.
As to `COc1cc(/C=C/C(=O)/C=C/c2nc3cc(O)ccc3n2C)ccc1O`, the IC50 with SH-SY5Y was 4.8 µM; in the experiment on MCF7, 2.9 µM; in the experiment with NCI-H460 it was 7.6 µM; in the experiment on HepG2, 3.6 µM.
With `COc1cc(/C=C/C(=O)/C=C/c2nc3c(C)cccc3n2C)ccc1O`, the IC50 with SH-SY5Y worked out at 1 µM; in the experiment on MCF7, 3.5 µM; in the experiment on NCI-H460, 3 µM; with HepG2, 1.9 µM.
As for `CC(=O)O[C@H]1C(=O)[C@@]2(C)[C@H]([C@H](OC(=O)c3ccccc3)[C@]3(O)C[C@H](OC(=O)[C@H](O)[C@@H](NC(=O)c4ccccc4)c4ccccc4)C(C)=C1C3(C)C)[C@]1(OC(C)=O)CO[C@@H]1C[C@@H]2O` [PACLITAXEL], the IC50 in the experiment with SH-SY5Y came out at 0.004 µM; in the experiment with NCI-H460, 0.008 µM; in the experiment with HepG2, 0.007 µM.
Turning to `COc1ccc(/C=C/C(=O)/C=C/c2nc3cc([N+](=O)[O-])ccc3n2C)cc1O`, the IC50 in the experiment with SH-SY5Y amounted to 8.1 µM; in the experiment with MCF7, 4.8 µM; with NCI-H460 it was 10.5 µM; in the experiment on HepG2, 4.6 µM.
The matching figures for `COc1ccc(/C=C/C(=O)/C=C/c2nc3c(C)cccc3n2C)cc1O`: 19.1 µM, 7.4 µM, 25.4 µM and 14.7 µM.
On to `COc1cc(/C=C/C(=O)CC(=O)/C=C/c2ccc(O)c(OC)c2)ccc1O` [CURCUMIN], for which the IC50 in the experiment with SH-SY5Y stood at 105 µM; with MCF7, 49.8 µM; with NCI-H460, 51.3 µM; in the experiment with HepG2 it was 87.5 µM.
The matching figures for `COc1cc(/C=C/C(=O)/C=C/c2nc3c(C)c(C)ccc3n2C)ccc1O`: 19 µM, 14.1 µM, 31.9 µM and 8.5 µM.
The matching figures for `COc1cc(/C=C/C(=O)/C=C/c2nc3ccccc3n2C)ccc1O`: 4.7 µM, 3.7 µM, 7 µM and 2.9 µM.
The matching figures for `COc1cc(/C=C/C(=O)/C=C/c2nc3cc(C)ccc3n2C)ccc1O`: 4.7 µM, 4.5 µM, 7.7 µM and 4.2 µM.
`COc1ccc2c(c1)nc(/C=C/C(=O)/C=C/c1ccc(OC)c(O)c1)n2C`: the IC50 in the experiment with SH-SY5Y was found to be 4.8 µM; with MCF7, 3.7 µM; in the experiment on NCI-H460, 11.7 µM; with HepG2, 4.2 µM.
